Assay results from ChEMBL document CHEMBL1641600, “Novel bifunctional alkylating agents, 5,10-dihydropyrrolo[1,2-b]isoquinoline derivatives, synthesis and biological activity” (Bioorg Med Chem, 2011).

How the values were obtained:
[1] = Cytotoxicity against human H1299 cells after 72 hrs by Alamar blue assay; format: functional, cell-based; details: NCI-H1299, 72 h
How it was run: (§1)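 H1299, PC3, OECM1 and U87 cells exposed 72 h to six or seven drug concentrations. Alamar blue added for 6 h at 37 °C; absorbance read at 570 and 600 nm. IC50 obtained from dose-effect data by the median-effect principle.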

[2] = Cytotoxicity against human U87 cells after 72 hrs by Alamar blue assay; format: functional, cell-based, U-87MG ATCC; details: U-87 MG; how it was run: as §1
MX1 = test: Cytotoxicity against human MX1 cells after 72 hrs by SRB assay; format: functional, cell-based; details: MX1, 72 h
How it was run: (§2)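 MX-1 breast and HCT-116 colon carcinoma cells exposed 72 h to six or seven drug concentrations. Growth measured by SRB assay with microplate absorbance. IC50 obtained from dose-effect data by the median-effect principle.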

HCT-116 = test: Cytotoxicity against human HCT116 cells after 72 hrs by SRB assay; format: functional, cell-based; details: HCT-116, 72 h; how it was run: as §2
[3] = Cytotoxicity against human OECM1 cells after 72 hrs by Alamar blue assay; format: functional, cell-based; details: OECM1, 72 h; how it was run: as §1
PC-3 = test: Cytotoxicity against human PC3 cells after 72 hrs by Alamar blue assay; format: functional, cell-based; details: PC-3, 72 h; how it was run: as §1
CCRF-CEM [4] = test: Cytotoxicity against vinblastine-resistant human CCRF-CEM cells after 72 hrs by XTT assay; format: functional, cell-based
How it was run: (§3)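 Leukemic CCRF-CEM and its Taxol- and vinblastine-resistant sublines exposed 72 h to six or seven drug concentrations. XTT with phenazine methosulfate added for 6 h at 37 °C; absorbance read at 450 and 630 nm. IC50 obtained from dose-effect data by the median-effect principle.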

CCRF-CEM [5] = test: Ratio of IC50 for Taxol-resistant human CCRF-CEM cells to IC50 for human CCRF-CEM cells
CCRF-CEM [6] = test: Cytotoxicity against Taxol-resistant human CCRF-CEM cells after 72 hrs by XTT assay; format: functional, cell-based; how it was run: as §3
CCRF-CEM [7] = test: Cytotoxicity against human CCRF-CEM cells after 72 hrs by XTT assay; format: functional, cell-based; how it was run: as §3

| SMILES | IC50 [1] | IC50 [2] | IC50 (MX1) | IC50 (HCT-116) | IC50 [3] | IC50 (PC-3) | IC50 (CCRF-CEM [4]) | Ratio IC50 (CCRF-CEM [5]) | IC50 (CCRF-CEM [6]) | IC50 (CCRF-CEM [7]) |
| --- | --- | --- | --- | --- | --- | --- | --- | --- | --- | --- |
| OCc1c(CO)c(-c2ccc(F)cc2)n2c1Cc1ccccc1C2 | 8760 nM | 23200 nM | 4010 nM | 2460 nM | 6990 nM | 5930 nM | 490 nM | 1.72 | 880 nM | 510 nM |
| CC(C)NC(=O)OCc1c(COC(=O)NC(C)C)c(-c2ccc(F)cc2)n2c1Cc1ccccc1C2 | 8130 nM | 36900 nM | 1170 nM | 630 nM | 11000 nM | 12300 nM | 230 nM | 0.3 | 230 nM | 760 nM |
| CCNC(=O)OCc1c(COC(=O)NCC)c(-c2ccc(Cl)c(Cl)c2)n2c1Cc1ccccc1C2 |  |  |  |  |  |  | 1190 nM | 0.38 | 900 nM | 2370 nM |
| CCNC(=O)OCc1c(COC(=O)NCC)c(-c2ccc(F)cc2)n2c1Cc1ccccc1C2 | 3940 nM | 28400 nM | 1510 nM | 790 nM | 12500 nM | 9590 nM | 570 nM | 1.39 | 430 nM | 310 nM |
| CCNC(=O)OCc1c(COC(=O)NCC)c2n(c1CC)Cc1ccccc1C2 |  |  |  |  |  |  | 240 nM | 0.48 | 210 nM | 440 nM |
| CCNC(=O)OCc1c(COC(=O)NCC)c(-c2cc(OC)c(OC)c(OC)c2)n2c1Cc1ccccc1C2 |  |  |  |  |  |  | 3130 nM | 1.52 | 2140 nM | 1410 nM |
| CCNC(=O)OCc1c(COC(=O)NCC)c2n(c1C)Cc1ccccc1C2 | 19400 nM | 13900 nM | 2270 nM | 900 nM | 11300 nM | 15400 nM | 120 nM | 0.48 | 110 nM | 240 nM |
| CNC(=O)OCc1c(COC(=O)NC)c(-c2ccc(F)c(F)c2)n2c1Cc1ccccc1C2 |  |  | 2730 nM | 360 nM |  |  | 470 nM | 0.91 | 450 nM | 490 nM |
| COc1ccc(-c2c(COC(=O)NC(C)C)c(COC(=O)NC(C)C)c3n2Cc2ccccc2C3)cc1 | 13200 nM | 21000 nM | 980 nM | 970 nM | 8830 nM | 6790 nM | 160 nM | 0.56 | 190 nM | 340 nM |
| CCc1c(CO)c(CO)c2n1Cc1ccccc1C2 |  |  |  |  |  |  | 190 nM | 1.15 | 210 nM | 180 nM |
| CNC(=O)OCc1c(COC(=O)NC)c(-c2ccc(OC)cc2)n2c1Cc1ccccc1C2 |  |  | 1330 nM | 1070 nM |  |  | 90 nM | 0.72 | 130 nM | 180 nM |
| CC(C)NC(=O)OCc1c(COC(=O)NC(C)C)c(-c2ccccc2)n2c1Cc1ccccc1C2 |  |  |  |  |  |  | 250 nM | 0.5 | 230 nM | 450 nM |
| OCc1c(CO)c(-c2ccc(Cl)c(Cl)c2)n2c1Cc1ccccc1C2 |  |  |  |  |  |  | 6420 nM | 0.57 | 4820 nM | 8440 nM |
| CC(=O)O[C@H]1C(=O)[C@@]2(C)[C@H]([C@H](OC(=O)c3ccccc3)[C@]3(O)C[C@H](OC(=O)[C@H](O)[C@@H](NC(=O)c4ccccc4)c4ccccc4)C(C)=C1C3(C)C)[C@]1(OC(C)=O)CO[C@@H]1C[C@@H]2O [PACLITAXEL] |  |  |  |  |  |  |  | 330 |  |  |
| CC(C)NC(=O)OCc1c(COC(=O)NC(C)C)c(-c2ccc(Cl)cc2)n2c1Cc1ccccc1C2 | 25200 nM | 22700 nM | 1700 nM | 690 nM | 26100 nM | 9970 nM | 570 nM | 1.16 | 630 nM | 540 nM |
| COc1cc(-c2c(CO)c(CO)c3n2Cc2ccccc2C3)cc(OC)c1OC |  |  |  |  |  |  | 2780 nM | 1.45 | 2880 nM | 1970 nM |
| CCc1c(COC(=O)NC(C)C)c(COC(=O)NC(C)C)c2n1Cc1ccccc1C2 |  |  |  |  |  |  | 180 nM | 0.56 | 320 nM | 570 nM |
| CNC(=O)OCc1c(COC(=O)NC)c2n(c1C)Cc1ccccc1C2 |  |  | 1680 nM | 1170 nM |  |  | 80 nM | 0.86 | 110 nM | 130 nM |
| OCc1c(CO)c(-c2ccc(F)c(F)c2)n2c1Cc1ccccc1C2 |  |  | 6990 nM | 3210 nM |  |  | 950 nM | 1.11 | 1260 nM | 1140 nM |
| COc1ccc(-c2c(CO)c(CO)c3n2Cc2ccccc2C3)cc1OC |  |  |  |  |  |  | 620 nM | 0.69 | 760 nM | 1100 nM |
| CC[C@]1(O)C[C@@H]2CN(CCc3c([nH]c4ccccc34)[C@@](C(=O)OC)(c3cc4c(cc3OC)N(C)[C@H]3[C@@](O)(C(=O)OC)[C@H](OC(C)=O)[C@]5(CC)C=CCN6CC[C@]43[C@@H]65)C2)C1 [VINBLASTINE] |  |  |  |  |  |  |  | 106.2 |  |  |
| COc1ccc(-c2c(COC(=O)NC(C)C)c(COC(=O)NC(C)C)c3n2Cc2ccccc2C3)cc1OC |  |  |  |  |  |  | 770 nM | 0.46 | 600 nM | 1290 nM |
| CCNC(=O)OCc1c(COC(=O)NCC)c(-c2ccc(F)c(F)c2)n2c1Cc1ccccc1C2 |  |  |  |  |  |  | 670 nM | 0.6 | 1250 nM | 2080 nM |
| CNC(=O)OCc1c(COC(=O)NC)c(-c2ccc(Cl)cc2)n2c1Cc1ccccc1C2 |  |  | 1180 nM | 40 nM |  |  | 160 nM | 1.18 | 220 nM | 190 nM |
| OCc1c(CO)c(-c2ccccc2)n2c1Cc1ccccc1C2 |  |  |  |  |  |  | 290 nM | 0.99 | 500 nM | 510 nM |
| CCNC(=O)OCc1c(COC(=O)NCC)c(-c2ccccc2)n2c1Cc1ccccc1C2 |  |  |  |  |  |  | 230 nM | 1.01 | 260 nM | 260 nM |
| CC(C)NC(=O)OCc1c(COC(=O)NC(C)C)c(-c2ccc(Cl)c(Cl)c2)n2c1Cc1ccccc1C2 |  |  |  |  |  |  | 1350 nM | 0.69 | 2470 nM | 3550 nM |
| COc1cc(-c2c(COC(=O)NC(C)C)c(COC(=O)NC(C)C)c3n2Cc2ccccc2C3)cc(OC)c1OC |  |  |  |  |  |  | 1420 nM | 1.35 | 1200 nM | 890 nM |
| CC(C)NC(=O)OCc1c(COC(=O)NC(C)C)c(-c2ccc(F)c(F)c2)n2c1Cc1ccccc1C2 |  |  |  |  |  |  | 610 nM | 0.58 | 780 nM | 1330 nM |
| CCNC(=O)OCc1c(COC(=O)NCC)c(-c2ccc(OC)c(OC)c2)n2c1Cc1ccccc1C2 |  |  |  |  |  |  | 650 nM | 0.75 | 810 nM | 1070 nM |
